Test results as given in ChEMBL document CHEMBL1152900, “Synthesis and evaluation of the antioxidant and anti-inflammatory activity of novel coumarin-3-aminoamides and their alpha-lipoic acid adducts” (Eur J Med Chem, 2009).
The source made the active and inactive calls. The calls are words filed in the database; no cut-off is given here.

Tests used:
[1] = Antioxidant activity against hydroxyl radical assessed as inhibition of formaldehyde production at 0.1 mM after 30 mins relative to DMSO; assay type: functional; set-up: scale not given: the % may be the effect or the level left
Method in brief: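 Hydroxyl radicals were generated with Fe3+, DMSO 33 mM and ascorbic acid 10 mM in 50 mM phosphate buffer, pH 7.4, with test compound at 0.1 mM final. Mixtures were incubated 30 min at 37 °C, stopped with CCl3COOH (17% w/v), and formaldehyde was read spectrophotometrically at 412. At least triplicate.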

[2] = Acute toxicity in rat assessed as survival up to 0.5 mmol/kg after 24 hrs; assay type: organism-based; details: in vivo, read-out: Activity
Method in brief: (§1)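 Rats were split into 5 groups of 6–8 animals each and injected with graded doses of 0.1–0.5 mmol/kg body weight. Animals were then scored for survival and examined macroscopically and at autopsy.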

Rattus norvegicus [3] = assay: Acute toxicity in rat assessed as mortality up to 0.5 mmol/kg after 24 hrs by macroscopic analysis; assay type: organism-based; details: in vivo; method in brief: as §1
Rattus norvegicus [4] = assay: Acute toxicity in rat assessed as mortality up to 0.5 mmol/kg after 24 hrs by autopsy; assay type: organism-based; details: in vivo; method in brief: as §1
Glycine max = assay: Inhibition of soybean lipoxygenase assessed as conversion of sodium linoleate to 13-hydroperoxylinoleic acid at 0.1 mM
Method in brief: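 Soybean lipoxygenase (enzyme solution 1/9 × 10^-4 w/v in saline) was incubated at room temperature with sodium linoleate 0.1 mM and test compounds in ethanol. Conversion to 13-hydroperoxylinoleic acid was followed at 234 nm and compared with a standard inhibitor. At least triplicate.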

Rattus norvegicus [5] = assay: In vivo antiinflammatory activity in Fisher 344 rat assessed as inhibition of carrageenan-induced paw edema at 0.01 mmol/kg, ip administered simultaneously with carrageenan measured after 3.5 hrs; assay type: functional; details: Fisher 344, ip
Method in brief: (§2)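 Rats of both sexes (pregnant females excluded), bred in-house and fasted during the experiment; 6–15 per group, run twice. Test agents were suspended in water with a few drops of Tween 80 and given ip at the time of carrageenin injection. Rats were killed 3.5 h later. Injected minus uninjected paw weight gave % edema inhibition versus water-treated controls.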

[6] = Antioxidant activity assessed as reduction of DPPH activity at 0.1 mM after 20 mins; assay type: functional; set-up: scale not given: the % may be the effect or the level left
Method in brief: (§3)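 DPPH at 0.05 mM final in absolute ethanol was mixed with test compounds in ethanol at 0.1 or 0.5 mM final, with ethanol as the control. After 20 and 60 min at room temperature, absorbance was read at 517 nm. At least triplicate.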

[7] = Antioxidant activity assessed as reduction of DPPH activity at 0.1 mM after 60 mins; assay type: functional; set-up: scale not given: the % may be the effect or the level left; method in brief: as §3
[8] = Antioxidant activity assessed as reduction of DPPH activity at 0.5 mM after 20 mins; assay type: functional; set-up: scale not given: the % may be the effect or the level left; method in brief: as §3
[9] = Antioxidant activity assessed as reduction of DPPH activity at 0.5 mM after 60 mins; assay type: functional; set-up: scale not given: the % may be the effect or the level left; method in brief: as §3
Rattus norvegicus [10] = assay: Antiinflammatory activity in Fisher 344 rat assessed as inhibition of carrageenan-induced paw edema at 0.01 mmol/kg, ip administered simultaneously with carrageenan measured after 3.5 hrs; assay type: functional; details: Fisher 344, ip; method in brief: as §2
Rattus norvegicus [11] = assay: Antiinflammatory activity in Fisher 344 rat assessed as inhibition of carrageenan-induced paw edema at 0.001 mmol/kg, ip administered simultaneously with carrageenan measured after 3.5 hrs; assay type: functional; details: Fisher 344, ip

SMILES | Activity [1] | survival at 24 h [2] [%] | Activity (Rattus norvegicus [3]) | Activity (Rattus norvegicus [4]) | inhibition (Glycine max) | inhibition in vivo at 10 µmol/kg (Rattus norvegicus [5]) [%] | Activity [6] [%] | Activity [7] [%] | Activity [8] | Activity [9] | inhibition in vivo at 10 µmol/kg (Rattus norvegicus [10]) [%] | inhibition in vivo at 1 µmol/kg (Rattus norvegicus [11]) [%]
Cc1ccc2oc(=O)c(C(=O)NCCN)c(O)c2c1 | 100% | 80 | Non-toxic | Non-toxic | 14% | 59 | 48 | 59 | 70% | 65% |  | 
NCCNC(=O)c1c(O)c2ccccc2oc1=O | 91% | 80 | Non-toxic | Non-toxic | 100% | 59 | 42 | 25 | inactive | inactive |  | 
Cc1ccc2oc(=O)c(C(=O)NCCCCCCCCN)c(O)c2c1 | 100% | 80 | Non-toxic | Non-toxic | 30% | 59 | 58 | 68 | 72% | 78% |  | 
CCOC(=O)c1c(O)oc2ccccc2c1=O | 91% | 80 | Non-toxic | Non-toxic | 93% | 63 | 15 | 27 | 20% | 13% |  | 
CCOC(=O)c1c(O)c2cc(C)ccc2oc1=O | 81% | 80 | Non-toxic | Non-toxic | 93% | 41 | 18 | 8 | 20% | 33% |  | 
Nc1ccccc1NC(=O)c1c(O)c2ccccc2oc1=O | inactive | 80 | Non-toxic | Non-toxic | 23% | 57 | 90 | 93 | 85% | 83% |  | 
CC(Cc1ccc(O)c(O)c1)C(C)Cc1ccc(O)c(O)c1 (stereo not given) |  |  |  |  | 84% |  |  | 83 | 97% | 98% |  | 
O=C(CCCCC1CCSS1)NCCCCCCCCNC(=O)c1c(O)c2ccccc2oc1=O (stereo not given) | inactive | 80 | Non-toxic | Non-toxic | 33% | 43 | 21 | 21 | 32% | 25% |  | 
O=C(CCCCC1CCSS1)NCCCCCCNC(=O)c1c(O)c2ccccc2oc1=O (stereo not given) | 96% | 80 | Non-toxic | Non-toxic | 18% |  | 15 | 18 | 23% | 12% | 72 | 61
Cc1c(C)c2c(c(C)c1O)CCC(C)(C(=O)O)O2 (stereo not given) | 88.2% |  |  |  |  |  |  |  |  |  |  | 
NCCCCCCCCNC(=O)c1c(O)c2ccccc2oc1=O | inactive | 80 | Non-toxic | Non-toxic | inactive | 48 | 17 | 8 | 9% | 19% |  | 
Cc1ccc2oc(=O)c(C(=O)Nc3ccccc3N)c(O)c2c1 | 100% | 80 | Non-toxic | Non-toxic | 22% | 60 | 74 | 65 | 70% | 78% |  | 
NCCCCCCNC(=O)c1c(O)oc2ccccc2c1=O | 100% | 80 | Non-toxic | Non-toxic | 52% | 49 | 3 | 3 | 5% | 5% |  | 
COc1ccc2c(c1)c(CC(=O)O)c(C)n2C(=O)c1ccc(Cl)cc1 [INDOMETHACIN] |  |  |  |  |  | 47 |  |  |  |  |  | 
O=C(O)CCCCC1CCSS1 (stereo not drawn) [LIPOIC ACID, ALPHA] | 38.6% |  |  |  | 29.1% | 29.6 | 20 | 27 | 5% | 7% |  | 
Cc1ccc2oc(=O)c(C(=O)NCCCCCCCCNC(=O)CCCCC3CCSS3)c(O)c2c1 (stereo not given) | 100% | 80 | Non-toxic | Non-toxic | 8.3% |  | 69 | 65 | 89% | 87% | 73 | 60
